# Assays:
# [1] = molecular target: T1, Alpha-1A adrenergic receptor (Homo sapiens, UniProt P35348); experiment: Binding affinity determined by displacement of [3H]prazosin from alpha-1A adrenergic receptor
# T1 sequence (P35348 whole entry): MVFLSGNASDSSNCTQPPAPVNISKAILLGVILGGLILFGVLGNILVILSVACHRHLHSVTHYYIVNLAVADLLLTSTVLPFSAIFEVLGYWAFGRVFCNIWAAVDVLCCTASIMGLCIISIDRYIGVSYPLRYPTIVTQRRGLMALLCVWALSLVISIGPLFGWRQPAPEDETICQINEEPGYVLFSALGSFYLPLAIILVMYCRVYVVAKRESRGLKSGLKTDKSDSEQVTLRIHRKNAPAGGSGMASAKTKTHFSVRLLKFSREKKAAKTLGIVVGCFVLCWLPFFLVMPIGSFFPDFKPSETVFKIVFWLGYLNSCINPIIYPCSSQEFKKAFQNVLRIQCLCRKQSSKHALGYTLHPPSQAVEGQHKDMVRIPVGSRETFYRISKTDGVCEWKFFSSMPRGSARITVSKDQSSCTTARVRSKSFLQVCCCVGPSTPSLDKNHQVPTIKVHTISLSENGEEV
# [2] = molecular target: T2, Alpha-1B adrenergic receptor (Homo sapiens, UniProt P35368); experiment: Binding affinity determined by displacement of [3H]prazosin from alpha-1B adrenergic receptor
# T2 sequence (P35368 whole entry): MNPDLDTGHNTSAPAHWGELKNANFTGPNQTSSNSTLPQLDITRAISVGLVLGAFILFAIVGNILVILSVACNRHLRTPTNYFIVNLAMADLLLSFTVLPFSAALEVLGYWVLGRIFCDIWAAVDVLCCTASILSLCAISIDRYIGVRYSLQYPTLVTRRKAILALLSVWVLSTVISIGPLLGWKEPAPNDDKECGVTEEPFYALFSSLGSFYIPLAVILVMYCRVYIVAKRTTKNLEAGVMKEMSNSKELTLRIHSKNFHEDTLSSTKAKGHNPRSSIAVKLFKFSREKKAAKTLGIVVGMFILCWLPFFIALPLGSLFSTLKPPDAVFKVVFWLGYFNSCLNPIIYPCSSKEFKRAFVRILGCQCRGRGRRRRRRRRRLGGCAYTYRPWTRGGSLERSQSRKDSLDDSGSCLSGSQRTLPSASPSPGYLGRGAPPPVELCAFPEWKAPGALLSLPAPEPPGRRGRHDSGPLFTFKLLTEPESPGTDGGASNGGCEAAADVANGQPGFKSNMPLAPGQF
# [3] = molecular target: T3, Alpha-1D adrenergic receptor (Homo sapiens, UniProt P25100); experiment: Binding affinity determined by displacement of [3H]prazosin from alpha-1D adrenergic receptor
# T3 sequence (P25100 whole entry): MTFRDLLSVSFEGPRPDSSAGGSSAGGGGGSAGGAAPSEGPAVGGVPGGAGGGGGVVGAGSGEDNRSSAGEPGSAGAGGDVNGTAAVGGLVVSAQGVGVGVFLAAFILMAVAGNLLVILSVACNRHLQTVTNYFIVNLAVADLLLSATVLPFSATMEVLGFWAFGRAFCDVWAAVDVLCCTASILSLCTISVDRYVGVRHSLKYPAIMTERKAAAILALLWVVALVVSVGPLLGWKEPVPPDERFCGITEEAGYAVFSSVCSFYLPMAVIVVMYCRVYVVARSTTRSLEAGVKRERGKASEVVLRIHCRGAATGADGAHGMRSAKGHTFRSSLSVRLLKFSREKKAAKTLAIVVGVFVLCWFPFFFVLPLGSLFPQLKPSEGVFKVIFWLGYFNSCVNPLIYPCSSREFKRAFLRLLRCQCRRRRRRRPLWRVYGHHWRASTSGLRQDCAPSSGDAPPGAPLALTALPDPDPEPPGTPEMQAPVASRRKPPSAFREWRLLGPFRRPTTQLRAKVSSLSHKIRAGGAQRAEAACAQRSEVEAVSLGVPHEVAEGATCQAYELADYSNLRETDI
# In short: (§1)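 Radioligand displacement binding at the cloned receptor, incubated for 30 min.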
# [4] = molecular target: T4, Alpha-2B adrenergic receptor (Homo sapiens, UniProt P18089); experiment: Binding affinity determined by displacement of [3H]rauwolscine from alpha-2B adrenergic receptor
# T4 sequence (P18089 whole entry): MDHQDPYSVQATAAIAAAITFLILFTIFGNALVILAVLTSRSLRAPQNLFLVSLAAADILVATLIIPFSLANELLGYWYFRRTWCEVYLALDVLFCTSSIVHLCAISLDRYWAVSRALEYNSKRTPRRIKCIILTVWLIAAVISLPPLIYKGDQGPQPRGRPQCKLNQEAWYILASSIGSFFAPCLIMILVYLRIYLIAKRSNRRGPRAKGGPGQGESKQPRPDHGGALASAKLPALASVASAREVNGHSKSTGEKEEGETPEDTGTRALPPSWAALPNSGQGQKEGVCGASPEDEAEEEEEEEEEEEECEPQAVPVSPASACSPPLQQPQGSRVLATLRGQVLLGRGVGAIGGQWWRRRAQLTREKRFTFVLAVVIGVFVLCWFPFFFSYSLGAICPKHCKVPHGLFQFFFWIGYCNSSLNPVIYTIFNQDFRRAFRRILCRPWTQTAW
# [5] = molecular target: Voltage-gated L-type calcium channel (Rattus norvegicus, UniProt P22002+Q02485+P27732); experiment: Binding affinity at the L-type [Ca2+] channel from rat brain homogenate by [3H]nitrendipine displacement.; format: tissue-based
# [6] = molecular target: T5, Alpha-2C adrenergic receptor (Homo sapiens, UniProt P18825); experiment: Binding affinity assayed by displacement of [3H]rauwolscine from human alpha-2C adrenergic receptor; in short: as §1
# T5 sequence (P18825 whole entry): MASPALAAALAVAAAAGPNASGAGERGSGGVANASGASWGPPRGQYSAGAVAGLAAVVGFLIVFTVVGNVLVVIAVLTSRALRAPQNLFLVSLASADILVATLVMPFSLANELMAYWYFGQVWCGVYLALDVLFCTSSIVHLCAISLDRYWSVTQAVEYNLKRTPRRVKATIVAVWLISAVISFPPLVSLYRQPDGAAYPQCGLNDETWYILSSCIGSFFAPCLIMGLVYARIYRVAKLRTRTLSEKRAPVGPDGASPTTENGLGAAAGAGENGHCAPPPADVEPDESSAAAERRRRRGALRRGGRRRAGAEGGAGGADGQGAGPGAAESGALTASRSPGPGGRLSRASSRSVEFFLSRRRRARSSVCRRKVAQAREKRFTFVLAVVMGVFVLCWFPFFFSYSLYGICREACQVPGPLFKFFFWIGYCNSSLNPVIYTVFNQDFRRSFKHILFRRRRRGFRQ
# [7] = molecular target: T6, Alpha-2A adrenergic receptor (Homo sapiens, UniProt P08913); experiment: Binding affinity determined by displacement of [3H]rauwolscine from alpha-2A adrenergic receptor; in short: as §1
# T6 sequence (P08913 whole entry): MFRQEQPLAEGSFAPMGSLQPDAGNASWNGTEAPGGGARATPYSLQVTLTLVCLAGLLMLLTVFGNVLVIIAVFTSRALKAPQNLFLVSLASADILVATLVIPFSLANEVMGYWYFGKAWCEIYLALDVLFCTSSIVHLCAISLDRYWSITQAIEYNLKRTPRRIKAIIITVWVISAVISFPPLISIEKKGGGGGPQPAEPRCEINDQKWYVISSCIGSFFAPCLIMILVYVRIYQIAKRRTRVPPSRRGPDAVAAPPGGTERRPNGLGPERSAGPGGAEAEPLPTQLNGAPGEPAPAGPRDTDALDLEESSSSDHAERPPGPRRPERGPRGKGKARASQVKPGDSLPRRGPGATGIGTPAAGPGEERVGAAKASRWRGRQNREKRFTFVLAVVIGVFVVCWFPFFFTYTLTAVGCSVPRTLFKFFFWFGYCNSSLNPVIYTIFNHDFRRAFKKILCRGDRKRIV
Ki [1] [nM],Ki [2] [nM],Ki [3] [nM],Ki [4] [nM],Log Ki [5],Ki [6] [nM],Ki [7] [nM],Structure (SMILES)
1.48,162,316,575,< -6,398,631,CO/C(O)=C1\C(C)=NC(C)=C(C(=O)NCCCN2CCC(c3ccccc3)(c3ccccc3)CC2)C1c1ccc([N+](=O)[O-])c(OC)c1 (stereo unspecified)
316,977,1740,200,,776,1170,CC1=C(C(=O)O)C(c2ccc3c(c2)OCO3)C(C(=O)NCCCN2CCC(c3ccccc3)(c3ccccc3)CC2)=C(C)N1 (stereo unspecified)
1.78,123,447,2290,< -6,1000,2140,CO/C(O)=C1\C(C)=NC(C)=C(C(=O)NCCCN2CCC(c3ccccc3)(c3ccccc3)CC2)C1c1ccc(Cl)cc1 (stereo unspecified)
7.08,204,490,1510,< -6,1150,2190,CO/C(O)=C1\C(C)=NC(C)=C(C(=O)NCCCN2CCC(c3ccccc3)(c3ccccc3)CC2)C1c1ccc(OC)cc1 (stereo unspecified)
1.86,115,324,1260,< -6,158,912,CO/C(O)=C1\C(C)=NC(C)=C(C(=O)NCCCN2CCC(c3ccccc3)(c3ccccc3)CC2)C1c1ccc(Cl)c(Cl)c1 (stereo unspecified)
0.525,41.7,126,91.2,< -6,47.9,110,CO/C(O)=C1\C(C)=NC(C)=C(C(=O)NCCCN2CCC(c3ccccc3)CC2)C1c1ccc(Cl)c([N+](=O)[O-])c1 (stereo unspecified)
20.4,240,501,490,< -6,245,676,CO/C(O)=C1\C(C)=NC(C)=C(C(=O)N(C)CCCN2CCC(c3ccccc3)(c3ccccc3)CC2)C1c1ccc([N+](=O)[O-])cc1 (stereo unspecified)
16.2,1780,,575,,1020,2090,CNC(=O)C1=C(C)NC(C)=C(C(=O)NCCCN2CCC(c3ccccc3)(c3ccccc3)CC2)C1c1ccc2c(c1)OCO2 (stereo unspecified)
1.82,151,380,1260,< -6,871,759,CO/C(O)=C1\C(C)=NC(C)=C(C(=O)NCCCN2CCC(c3ccccc3)(c3ccccc3)CC2)C1c1ccc(C#N)cc1 (stereo unspecified)
8.71,77.6,1150,513,< -6,245,447,CO/C(O)=C1\C(C)=NC(C)=C(C(=O)NCCN2CCC(c3ccccc3)(c3ccccc3)CC2)C1c1ccc([N+](=O)[O-])cc1 (stereo unspecified)
36.3,138,741,891,-6.43,631,1580,CO/C(O)=C1\C(C)=NC(C)=C(C(=O)NCCCN2CCC(c3ccccc3)(c3ccccc3)CC2)C1c1ccc2ccccc2c1 (stereo unspecified)

Structure (SMILES),Ki [1] [nM],Ki [2] [nM],Ki [3] [nM],Ki [4] [nM],Log Ki [5],Ki [6] [nM],Ki [7] [nM]
CNC(=O)C1=C(C)NC(C)=C(C(=O)NCCCN2CCC(c3ccccc3)(c3ccccc3)CC2)C1c1ccc([N+](=O)[O-])cc1 (stereo unspecified),4.47,490,759,933,< -6,,
CC(C)C1=C(C(N)=O)C(c2ccc([N+](=O)[O-])cc2)C(C(=O)NCCCN2CCC(c3ccccc3)(c3ccccc3)CC2)=C(C(C)C)N1 (stereo unspecified),53.7,,347,,,,
CC1=C(C(=O)NCCCN2CCC(c3ccccc3)(c3ccccc3)CC2)C(c2ccc([N+](=O)[O-])cc2)C(C(=O)N(C)C)=C(C)N1 (stereo unspecified),,,,,< -6,,
CC1=C(C#N)C(c2ccc([N+](=O)[O-])cc2)C(C(=O)NCCCN2CCC(c3ccccc3)(c3ccccc3)CC2)=C(C)N1 (stereo unspecified),56.2,166,437,832,< -6,479,631
CC(=O)C1=C(C)NC(C)=C(C(=O)NCCCN2CCC(c3ccccc3)(c3ccccc3)CC2)C1c1ccc([N+](=O)[O-])cc1 (stereo unspecified),,,,,< -6,,
CCC1=C(C(N)=O)C(c2ccc([N+](=O)[O-])cc2)C(C(=O)NCCCN2CCC(c3ccccc3)(c3ccccc3)CC2)=C(CC)N1 (stereo unspecified),,,,,,,355
"CC1=C(C(N)=O)C(c2ccc([N+](=O)[O-])cc2)C(C(=O)NCCCN2CCC(c3ccccc3)(c3ccccc3)CC2)=C(C)N1 (single isomer, unassigned; (+))",,,398,407,,,
"CC1=C(C(N)=O)C(c2ccc([N+](=O)[O-])cc2)C(C(=O)NCCCN2CCC(c3ccccc3)(c3ccccc3)CC2)=C(C)N1 (single isomer, unassigned; (-))",,,224,282,,,
CC1=C(C(N)=O)C(c2ccc([N+](=O)[O-])cc2)C(C(=O)NCCCN2CCC(c3ccccc3)(c3ccccc3)CC2)=C(C)N1 (stereo in doubt; 19),,,,,< -6,,
